Laboratory results as given in ChEMBL document CHEMBL3227998, “Synthesis and pharmacological activity of 2,3,4,5,-tetrahydro-1,5-methano-1H-3-benzazepines” (J Med Chem, 1979).
Active and inactive are the calls of the source. The calls are words filed in the database; no cut-off is given here.

Columns and labels:
[1] = tested on: Mus musculus; test: (§1) Toxicity in sc dosed mouse; format: organism-based; conditions: in vivo
[2] = tested on: Mus musculus; test: Analgesic activity in sc dosed mouse by eddy's hot-plate method; format: functional
Procedure, shortened: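 Mice were given aqueous solutions of the oxalate salts subcutaneously. Antinociception was read by the Eddy hot-plate method, and analgesic potency was expressed as ED50 in mg/kg.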

[3] = tested on: Mus musculus; test: Inhibition of morphine-induced response in mouse at 0.3 mg/kg, sc by tail-flick antagonist assay; format: functional; design: scale not given: the % may be the effect or the level left; conditions: route subcutaneous
[4] = tested on: Mus musculus; test: Inhibition of morphine-induced response in mouse at 1 mg/kg, sc by tail-flick antagonist assay; format: functional; design: scale not given: the % may be the effect or the level left; conditions: route subcutaneous
[5] = as §1; format: organism-based; conditions: in vivo
[6] = tested on: Mus musculus; test: Inhibition of morphine-induced response in mouse at 3 mg/kg, sc by tail-flick antagonist assay; format: functional; design: scale not given: the % may be the effect or the level left; conditions: route subcutaneous

| SMILES | Activity [1] | Activity [2] | ED50 [2] [mg/kg] | other results |
| --- | --- | --- | --- | --- |
| CC(C)=CCN1CC2CC(C1)c1ccccc12.O=C(O)C(=O)O | Toxic | inactive | – | – |
| CN1CC2CC(C1)c1ccccc12.O=C(O)C(=O)O | Toxic | inactive | – | – |
| O=C(O)C(=O)O.c1ccc(CCN2CC3CC(C2)c2ccccc23)cc1 | Non-toxic | inactive | – | – |
| O=C(O)C(=O)O.c1ccc2c(c1)C1CC2CN(CC2CC2)C1 | Toxic | inactive | – | Activity [3]: 58% |
| c1ccc2c(c1)C1CCNCC2C1 (stereo not drawn) | – | – | 4.9 | – |
| c1ccc2c(c1)CC1CC2CCN1 (stereo not drawn) | – | – | 10.2 | – |
| CCCN1CC2CC(C1)c1ccccc12.O=C(O)C(=O)O | Toxic | inactive | – | Activity [4]: 47% |
| COc1ccc2c3c1O[C@H]1[C@@H](O)C=C[C@H]4[C@@H](C2)N(C)CC[C@@]341 [CODEINE] | – | – | 5.8 | – |
| C=CCN1CC2CC(C1)c1ccccc12.O=C(O)C(=O)O | – | – | 15.6 | LD50 [5]: 47 mg/kg; Activity [6]: 56% |
